Measured values published in ChEMBL document CHEMBL4414663, “Pyrazole-4-Carboxamide (YW2065): A Therapeutic Candidate for Colorectal Cancer via Dual Activities of Wnt/β-Catenin Signaling Inhibition and AMP-Activated Protein Kinase (AMPK) Activation” (J Med Chem, 2019).

Tests used:
HT-29 = assay: Inhibition of colony formation in human HT-29 cells incubated for 14 days by crystal violet staining based assay; format: functional, cell-based
Method in brief: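 SW480, SW620 or HT29 cells seeded at 300/well in 3 mL medium in 6-well plates with a concentration series of compound. After 14 days, fixed in 4% formaldehyde and stained with 0.5% crystal violet in 25% aqueous MeOH; colonies photographed.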

[1] = Toxicity in C57BL/6 mouse assessed as effect on albumin level at 100 mg/kg/day, ip for 21 days; format: organism-based; conditions: in vivo, 504 h

## Cc1c(C(=O)Nc2ccc3ccccc3n2)cnn1-c1ccccc1Br
HT-29
  inhibition: Dose-dependent effect
[1]
  Activity: Non-Toxic
